Results on 7 molecules are retold here after ChEMBL document CHEMBL1156386, “New cytotoxic butanolides from Litsea acutivena” (2001).

Common to all, as to format: functional
In test [1] the test system is HT-29. Description: Cytotoxicity against human HT-29 cells after 6 days by MTT assay. The following applies: HT-29, 144 h, read-out: ED50 (the source's name). In a few lines:
(§1)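 A549 grown in EMEM with Earle's salts, 0.1 mM nonessential amino acids and 10% heat-inactivated FCS; HT-29 in RPMI 1640 with 10% heat-inactivated FCS; 37 °C, 5% CO2. Seeded 1000 cells/well. Eight concentrations spanning a 128-fold range, triplicate. After 6 days, MTT (1 mg/mL) added for 5 h, formazan dissolved in DMSO, A540. ED50 = 50% absorbance reduction versus untreated cells.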
On the technique in general: Tetrazolium assays rely on reduction of a dye to a coloured formazan, in cell work by metabolically active cells.

Test [2] deals with A549. Description: Cytotoxicity against human A549 cells after 6 days by MTT assay. The following applies: A549, 144 h, read-out: ED50 (the source's name). Put shortly: as §1
In test [3] the test system is P388. Description: Cytotoxicity against mouse P388 cells after 3 days by MTT assay. The following applies: P388, 72 h, read-out: ED50 (the source's name). Put shortly: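 P-388 cells in Fisher's medium with 10% heat-inactivated FCS at 37 °C, 5% CO2. Cultures set up at 1500 cells/well in 200 µL. Compounds added at eight concentrations in triplicate. After 3 days, cells counted by MTT: formazan dissolved in DMSO, absorbance at 540 nm. ED50 = concentration giving 50% absorbance reduction versus untreated cells.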

Converted amounts (≈) assume the structure as drawn. A value given as a limit tells only on which side of the number the result lay.

In the case of `C=Cc1cc(OC)c2oc(-c3ccc(O)c(OC)c3)cc2c1` [DEHYDROXYMETHYLAILANTHOIDOL], the EC50 in test [1], in test [2] and in test [3] was over 50 µg/mL in each case.
As to `C=C1OC(=O)/C(=C\CCCCCCCCCCC)[C@@H]1O` [ISOLICOMOLIDE D], the figures for the EC50 in test [1], in test [2] and in test [3] were 2.11 µg/mL (≈ 7.52 µM), 2.9 µg/mL (≈ 10.3 µM) and 2.97 µg/mL (≈ 10.6 µM), respectively.
The matching figures for `CCCCCCCCC/C=C1/C(=O)O[C@@](C)(OC)[C@H]1O` [LITSEAKOLIDE D]: 2 µg/mL (≈ 7.03 µM), 2.85 µg/mL (≈ 10 µM) and 1.73 µg/mL (≈ 6.08 µM).
In the case of `CCCCCCCCC/C=C1\C(=O)O[C@@](C)(OC)[C@H]1O` [LITSEAKOLIDE E], the EC50 in test [1] turned out to be 3.69 µg/mL (≈ 13 µM); in test [2], 4.89 µg/mL (≈ 17.2 µM); in test [3], 2.94 µg/mL (≈ 10.3 µM).
Take `CCCCCCCCC/C=C1/C(=O)O[C@@](C)(OC)[C@@H]1O` [LITSEAKOLIDE F]: the results for the EC50 in test [1], in test [2] and in test [3] were 4.39 µg/mL (≈ 15.4 µM), 2.01 µg/mL (≈ 7.07 µM) and 2.04 µg/mL (≈ 7.17 µM), respectively.
Consider `CCCCCCCCC/C=C1\C(=O)O[C@@](C)(OC)[C@@H]1O` [LITSEAKOLIDE G], for which the EC50 in test [1] is 2.73 µg/mL (≈ 9.6 µM); in test [2] it was 1.94 µg/mL (≈ 6.82 µM); in test [3] it was 0.97 µg/mL (≈ 3.41 µM).
As for `CO[C@H](C(=O)[C@@H](O)[C@@H](C)O)[C@@H]1Cc2cc3cc(O[C@H]4C[C@@H](O[C@@H]5C[C@@H](O)[C@H](O)[C@@H](C)O5)[C@H](O)[C@@H](C)O4)c(C)c(O)c3c(O)c2C(=O)[C@H]1O[C@H]1C[C@@H](O[C@@H]2C[C@@H](O)[C@@H](O[C@@H]3C[C@](C)(O)[C@H](O)[C@@H](C)O3)[C@@H](C)O2)[C@H](O)[C@@H](C)O1` [PLICAMYCIN], the EC50 is 0.08 µg/mL (≈ 0.0737 µM) in test [1], 0.07 µg/mL (≈ 0.0645 µM) in test [2] and 0.06 µg/mL (≈ 0.0553 µM) in test [3].
